ChEMBL document CHEMBL1147605, “Syntheses and biological evaluation of new fluoroquinolone antibacterials containing chiral oxiimino pyrrolidine” (Bioorg Med Chem Lett, 2004)

Key:
HepG2 = assay: Cytotoxicity was determined for the compound in HepG2 cell line; format: functional, cell-based; details: Homo sapiens
[1] = Time for maximum plasma concentration reached by compound was determined in rats at 50 mg/kg dose; format: ADME, organism-based; parameters: dose 50 mg/kg; details: rat
How it was run: (§1)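 Pharmacokinetics were measured in SD rats given 50mg/kg, reporting Cmax, Tmax, T1/2 and AUC.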

[2] = test system: Staphylococcus epidermidis; assay: In vitro antibacterial activity against the Ofloxacin Resistant Staphylococcus epidermidis 319; format: functional
How it was run: (§2)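 MICs by agar dilution following National Committee for Clinical Laboratory Standards recommendations; all strains obtained from Hoechst.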

Staphylococcus aureus [3] = assay: In vitro antibacterial activity against the Methicillin-Resistant Staphylococcus aureus (MRSA) 707 E; format: functional; how it was run: as §2
Pseudomonas aeruginosa [4] = assay: In vitro antibacterial activity against the Ofloxacin Resistant Pseudomonas aeruginosa 279II; format: functional; how it was run: as §2
Streptococcus pyogenes [5] = assay: In vitro antibacterial activity against the Streptococcus pyogenes 77A; format: functional
[6] = test system: Staphylococcus epidermidis; assay: In vitro antibacterial activity against the Ofloxacin Resistant Staphylococcus epidermidis 291; format: functional; how it was run: as §2
Escherichia coli [7] = assay: In vitro antibacterial activity against the Escherichia coli DC 2; format: functional
Staphylococcus aureus [8] = assay: In vitro antibacterial activity against the Ofloxacin Resistant Staphylococcus aureus 293; format: functional; how it was run: as §2
Staphylococcus aureus [9] = assay: In vitro antibacterial activity against the Ofloxacin Resistant Staphylococcus aureus 303; format: functional; how it was run: as §2
Salmonella typhimurium = assay: In vitro antibacterial activity against the Salmonella Typhimurium; format: functional, Salmonella enterica subsp. enterica serovar Typhimurium; details: Salmonella enterica
Staphylococcus aureus [10] = assay: In vitro antibacterial activity against the Methicillin-Resistant Staphylococcus aureus (MRSA) 701 E; format: functional; how it was run: as §2
Staphylococcus aureus [11] = assay: In vitro antibacterial activity against the Ofloxacin Resistant Staphylococcus aureus 179; format: functional; how it was run: as §2
Enterococcus sp. = assay: In vitro antibacterial activity against the Ofloxacin Resistant Enterococcus knothe 101; format: functional; how it was run: as §2
Staphylococcus aureus [12] = assay: In vitro antibacterial activity against the Methicillin-Resistant Staphylococcus aureus (MRSA) 692 E; format: functional; how it was run: as §2
Klebsiella = assay: In vitro antibacterial activity against the Ofloxacin Resistant Klebsiella species 30-92; format: functional; how it was run: as §2
Streptococcus pyogenes [13] = assay: In vitro antibacterial activity against the Streptococcus pyogenes 308A; format: functional
[14] = Maximum plasma concentration reached by compound was determined in rats at 50 mg/kg dose; format: ADME, organism-based; parameters: dose 50 mg/kg; details: rat; how it was run: as §1
Enterobacter cloacae = assay: In vitro antibacterial activity against the Enterobacter cloacae 1321 E; format: functional
V79-4 = assay: Cytotoxicity was determined for the compound in V79-4 cell line; format: functional, cell-based; details: Cricetulus griseus
Staphylococcus aureus [15] = assay: In vitro antibacterial activity against the Staphylococcus aureus SG511; format: functional
Escherichia coli [16] = assay: In vitro antibacterial activity against the Escherichia coli 078; format: functional
Pseudomonas aeruginosa [17] = assay: In vitro antibacterial activity against the Pseudomonas aeruginosa 1592E; format: functional
[18] = Plasma concentration for the compound was determined in rats at 50 mg/kg dose; format: ADME, organism-based; parameters: dose 50 mg/kg; details: rat; how it was run: as §1
Pseudomonas aeruginosa [19] = assay: In vitro antibacterial activity against the Pseudomonas aeruginosa 1771M; format: functional
Staphylococcus aureus [20] = assay: In vitro antibacterial activity against the Methicillin-Resistant Staphylococcus aureus (MRSA) 697 E; format: functional; how it was run: as §2
Staphylococcus aureus [21] = assay: In vitro antibacterial activity against the Methicillin-Resistant Staphylococcus aureus (MRSA) 690 E; format: functional; how it was run: as §2
[22] = Half-life period for the compound was determined in rats at 50 mg/kg dose; format: ADME, organism-based; parameters: dose 50 mg/kg; details: rat, in vivo
Staphylococcus aureus [23] = assay: In vitro antibacterial activity against the Methicillin-Resistant Staphylococcus aureus (MRSA) 705 E; format: functional; how it was run: as §2
Staphylococcus aureus [24] = assay: In vitro antibacterial activity against the Staphylococcus aureus 285; format: functional

| Structure (SMILES) | MIC [2] | MIC (Staphylococcus aureus [3]) | MIC (Pseudomonas aeruginosa [4]) | MIC (Streptococcus pyogenes [5]) | MIC [6] | MIC (Escherichia coli [7]) | MIC (Staphylococcus aureus [8]) | MIC (Staphylococcus aureus [9]) | MIC (Salmonella typhimurium) | MIC (Staphylococcus aureus [11]) | MIC (Enterococcus sp.) | MIC (Klebsiella) | MIC (Streptococcus pyogenes [13]) | MIC (Enterobacter cloacae) | MIC (Staphylococcus aureus [15]) | MIC (Escherichia coli [16]) | MIC (Pseudomonas aeruginosa [17]) | MIC (Pseudomonas aeruginosa [19]) | MIC (Staphylococcus aureus [23]) | MIC (Staphylococcus aureus [24]) | further results |
| --- | --- | --- | --- | --- | --- | --- | --- | --- | --- | --- | --- | --- | --- | --- | --- | --- | --- | --- | --- | --- | --- |
| CO/N=C1\CN(c2nc3c(cc2F)c(=O)c(C(=O)O)cn3C2CC2)C[C@]1(C)CN.Cl | 0.391 µg/mL | < 0.002 µg/mL | 6.25 µg/mL | 0.013 µg/mL | 0.195 µg/mL | 0.049 µg/mL | 0.098 µg/mL | 0.098 µg/mL | 0.013 µg/mL | 0.098 µg/mL | 0.098 µg/mL | 1.56 µg/mL | 0.098 µg/mL | 0.007 µg/mL | 0.004 µg/mL | 0.025 µg/mL | 1.56 µg/mL | 0.781 µg/mL | 0.004 µg/mL | 0.007 µg/mL | IC50 (HepG2): 37.3 µg/mL; Tmax [1]: 2 h; MIC (Staphylococcus aureus [10]): < 0.002 µg/mL; MIC (Staphylococcus aureus [12]): < 0.002 µg/mL; Cmax [14]: 9060 ng/mL; IC50 (V79-4): 5.49 µg/mL; AUC [18]: 90800 ng·h/mL; MIC (Staphylococcus aureus [20]): < 0.002 µg/mL; MIC (Staphylococcus aureus [21]): < 0.002 µg/mL; half-life [22]: 4.5 h |
| CO/N=C1\CN(c2nc3c(cc2F)c(=O)c(C(=O)O)cn3C2CC2)C[C@@]1(C)CN.Cl | 6.25 µg/mL | 0.013 µg/mL | 6.25 µg/mL | 0.098 µg/mL | 3.12 µg/mL | 0.098 µg/mL | 1.56 µg/mL | 0.781 µg/mL | 0.013 µg/mL | 1.56 µg/mL | 0.391 µg/mL | 3.12 µg/mL | 0.195 µg/mL | 0.007 µg/mL | 0.049 µg/mL | 0.025 µg/mL | 0.781 µg/mL | 0.391 µg/mL | 0.049 µg/mL | 0.049 µg/mL | MIC (Staphylococcus aureus [10]): 0.049 µg/mL; MIC (Staphylococcus aureus [12]): 0.025 µg/mL; MIC (Staphylococcus aureus [20]): 0.025 µg/mL; MIC (Staphylococcus aureus [21]): 0.025 µg/mL |
| CC1(CN)CN(c2nc3c(cc2F)c(=O)c(C(=O)O)cn3C2CC2)C/C1=N/OCc1ccccc1.Cl (stereo unspecified) |  |  |  | 0.025 µg/mL |  | 0.098 µg/mL |  |  | 0.098 µg/mL |  |  |  | 0.195 µg/mL | 0.049 µg/mL | < 0.002 µg/mL | 0.049 µg/mL | 6.25 µg/mL | 1.56 µg/mL |  | < 0.002 µg/mL |  |
| CO/N=C1\CN(c2nc3c(cc2F)c(=O)c(C(=O)O)cn3C2CC2)CC1(C)CN.Cl (stereo unspecified) | 0.391 µg/mL | < 0.002 µg/mL | 6.25 µg/mL | 0.025 µg/mL | 0.391 µg/mL | 0.049 µg/mL | 0.195 µg/mL | 0.195 µg/mL | 0.007 µg/mL | 0.195 µg/mL | 0.098 µg/mL | 1.56 µg/mL | 0.098 µg/mL | 0.004 µg/mL | 0.004 µg/mL | 0.004 µg/mL | 0.781 µg/mL | 0.391 µg/mL | 0.013 µg/mL | 0.007 µg/mL | MIC (Staphylococcus aureus [10]): 0.007 µg/mL; MIC (Staphylococcus aureus [12]): < 0.002 µg/mL; MIC (Staphylococcus aureus [20]): 0.007 µg/mL; MIC (Staphylococcus aureus [21]): 0.004 µg/mL |
| CO/N=C1\CN(c2c(F)c(N)c3c(=O)c(C(=O)O)cn(C4CC4)c3c2F)CC1(C)CN.Cl (stereo unspecified) | 0.049 µg/mL |  | 6.25 µg/mL | < 0.002 µg/mL | 0.025 µg/mL | 0.007 µg/mL | 0.025 µg/mL | 0.025 µg/mL | < 0.002 µg/mL | 0.025 µg/mL | 0.025 µg/mL | 0.781 µg/mL | 0.013 µg/mL | < 0.002 µg/mL | < 0.002 µg/mL | < 0.002 µg/mL | 0.391 µg/mL | 0.195 µg/mL | 0.004 µg/mL |  |  |
| CO/N=C1\CN(c2c(F)cc3c(=O)c(C(=O)O)cn(C4CC4)c3c2Cl)CC1(C)CN.Cl (stereo unspecified) |  |  |  | 0.025 µg/mL |  | 0.025 µg/mL |  |  | 0.025 µg/mL |  |  |  | 0.195 µg/mL | 0.004 µg/mL | 0.007 µg/mL | 0.007 µg/mL | 0.781 µg/mL | 0.195 µg/mL |  | 0.007 µg/mL |  |
